Assay outcomes deposited in PubChem by The Scripps Research Institute Molecular Screening Center.
E coli Lon inh – inhibitors of E. coli Lon protease. P0A9M0. purified E. coli Lon protease, fluorescence polarization. inhibition, % at 7.94 µM. hit rate 0.42% among 360,000. AID 602123; in the data active = inhibition above about 13%, passing the limit was not always enough;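 also: 0% = enzyme with probe and DMSO and 100% = no enzyme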
TDP2 inh – TDP2 (human) inhibition, absorbance primary screen; O95551; recombinant TDP2, T5PNP hydrolysis, p-nitrophenol absorbance 415 nm; inhibition, % at 12.8 µM; hit rate 0.34% among 370,000;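 active = inhibition above the mean of all tested compounds plus 3 SD, set per campaign, cut at about 25% in these data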;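 also: 0% = DMSO with enzyme and 100% = buffer with substrate but no TDP2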
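System – recombinant human TDP2 · Amount – 120 nM TDP2 per well · Buffer or medium – Mg2+-containing Tris-HCl buffer, pH 7.5 · Reagent – T5PNP substrate, 5 mM · Dosing – 12.8 µM single point, 1% DMSO · Incubation – 2 h at 37 °C · Measured by – epi absorbance · Read-out basis – percent inhibition · Benchmarks – high control without enzyme, low control DMSO plus TDP2 · Repeats – singlicate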
PAD4 FP inh – inhibitors of human PAD4 | Q9UM07 | recombinant PAD4, RCA probe fluorescence polarization | inhibition, % at 6.36 µM | hit rate 0.41% among 330,000 | AID 485272;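 active = percent inhibition above a cutoff equal to the mean of all tested compounds plus 3 SD, cut at about 15% in these data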;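 also: 0% = PAD4 with RCA probe and DMSO and 100% = probe without PAD4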
GSTO1 counter – GSTO1 inhibition, counter-screen for RBBP9 inhibitors; P78417; recombinant GSTO1, activity-based probe fluorescence polarization; inhibition, % at 5.96 µM; hit rate 1.1% among 300,000;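 active = inhibition above the campaign mean inhibition plus 3 SD, cut at about 35% in these data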;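 also: 0% = GSTO1-1 with DMSO and 100% = wells lacking GSTO1-1 enzyme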
PRMT1 inh – inhibitors of human PRMT1; inhibition, % at 2.79 µM; hit rate 1.3% among 370,000; AID 652257; Q99873; recombinant PRMT1, activity-based probe fluorescence polarization;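 active = inhibition above about 21% made by adding two undisclosed values, limit read from the data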
Target sequence (Q99873 whole entry, looked up): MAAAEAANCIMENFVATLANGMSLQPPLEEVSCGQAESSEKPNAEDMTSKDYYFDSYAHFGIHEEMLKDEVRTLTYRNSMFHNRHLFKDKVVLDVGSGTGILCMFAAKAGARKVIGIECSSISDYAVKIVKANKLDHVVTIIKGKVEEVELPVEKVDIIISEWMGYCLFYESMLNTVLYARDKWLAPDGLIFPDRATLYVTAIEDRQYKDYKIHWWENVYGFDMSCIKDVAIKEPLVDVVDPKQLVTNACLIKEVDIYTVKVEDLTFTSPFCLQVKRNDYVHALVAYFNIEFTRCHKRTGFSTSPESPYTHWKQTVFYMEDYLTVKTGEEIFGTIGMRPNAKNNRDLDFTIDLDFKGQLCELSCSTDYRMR
PRMT1 confirm – PRMT1 (human) inhibition, FP confirmation; shares compounds with PRMT1 inh; recombinant His-PRMT1, activity-based probe fluorescence polarization; inhibition, % at 2.79 µM; hit rate 42% among 3,300;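 active = mean inhibition across replicates above the hit cutoff derived for the earlier primary screen, cut at about 22% in these data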
Starred values were filed as active, the others as inactive; nt = no result given. Shown are actives, neighbours in structure and some others; about 2.5% of the full set was active somewhere.

SMILES	E coli Lon inh	TDP2 inh	PAD4 FP inh	GSTO1 counter	PRMT1 inh	PRMT1 confirm
O=C(CCN1C(=O)/C(=C\c2ccccc2)SC1=S)NCCCN1CCOCC1	-7	2	-41	12	12	nt
COc1ccc(CNS(=O)(=O)/C=C/c2ccccc2CNC(=O)OC(C)(C)C)cc1	nt	1	nt	nt	-5	nt
Nc1c(C(=O)O)sc2nc(-c3ccccc3)c3c(c12)CCCC3	-11	-2	-2	-6	27*	5
O=C(CSc1nc2[nH]c(=O)cc(O)c2s1)Nc1nccs1	-1	2	-2	nt	25*	0
CCn1cc(C(=O)NCc2ccc(C)o2)c2cc(OC)c(OC)cc2c1=O	1	1	0	-1	13	nt
COc1ccc(S[C@]2(C(=O)N3CCCC3)CC(=O)N(C(=O)c3ccccc3)[C@@H]2c2ccc(OC)cc2)cc1	nt	-18	nt	nt	74*	73*
COc1ccc(C)cc1NC(=O)c1ccc(S(=O)(=O)N2CCCCC2)cc1	-10	8	-1	-2	-2	nt
CCOc1ccc(CCNC(=O)/C=C/c2ccco2)cc1OCC	-7	-10	nt	nt	14	nt
CCSS(=O)(=O)c1cccc2cccnc12	-4	11	0	6	93*	98*
OCCN1CCN(C(=S)c2ccc(Cl)cc2)CC1	-1	3	-1	-5	32*	40*
C=CCN1C(=O)[C@@H](CC(=O)NCc2ccc(C)o2)[C@]2(C(=O)OC)CCCCC=C12	nt	1	nt	nt	-5	nt
CN1c2ccccc2Sc2cc(N)ccc21	-7	-4	-7	11	29*	11
COc1ccc(-c2c[nH]c(=O)[nH]c2=O)cc1OC	1	-1	-2	-10	4	nt
Oc1ccc(CNc2ccccc2Cl)c2cccnc12	nt	-10	nt	nt	56*	65*
COc1ccccc1/C=C/C=N/n1c(-c2cc(-c3ccccc3)n[nH]2)n[nH]c1=S	-3	3	5	-11	26*	23*
c1ccc([C@H]2CN3C(=N2)Sc2ccccc23)cc1	7	-7	14	nt	29*	20
CCOC(=O)C1=C(N)n2c(s/c(=C\c3ccco3)c2=O)=C(C(=O)OCC)C1c1ccco1 (centres undefined)	-10	nt	2	17	nt	nt
Brc1ccc(-c2csc3[n+]2CCCCC3)cc1	7	6	11	0	28*	1
N#Cc1cc(F)cc(OC[C@@H](O)CN2CCC(C(O)(c3ccccc3)c3ccccc3)CC2)c1	nt	-4	nt	nt	-2	nt
Clc1ccc2ccc3cccnc3c2n1	2	17	nt	nt	1	nt
COC(=O)c1c(NC(=O)CN2C(=O)C(=O)N(CC(C)C)C2=O)sc2c1CCCCC2	-9	-5	-2	9	58*	8
O=C(CSc1nnc(-c2ccccc2)n1-c1ccc(Cl)cc1)Nc1ccccc1-c1ccccc1	nt	-16	nt	nt	-2	nt
CCN=C(Nc1ccc2c(c1)OCO2)SC1CC(=O)N(c2ccc(OC)cc2)C1=O (centres undefined)	-3	8	-2	0	-1	nt
O=c1oc2cc(O)ccc2cc1-c1nc2ccccc2o1	-64	-6	nt	nt	71*	68*
O=C(NCCNC(=O)c1ccccc1Cl)c1ccco1	-7	-14	2	1	0	nt
SMILES	E coli Lon inh	TDP2 inh	PAD4 FP inh	GSTO1 counter	PRMT1 inh	PRMT1 confirm
Oc1ccccc1C(=S)N1CCCCCC1	-5	7	-2	-7	4	nt
O=C(O)c1ccc(N/N=C/C2=C(N3CCOCC3)C(=C\c3ccccc3)/CC2)cc1	-18	21	4	27	33*	16
COc1ccc(CN2C(C(=O)NC3CCCC3)CSCCS2(=O)=O)cc1 (centres undefined)	nt	2	nt	nt	2	nt
O=C(O)c1cccc2c1C(=O)N(c1ccc3c(c1)Cc1ccccc1-3)C2=O	-7	5	nt	nt	-1	nt
O=C(OC12CCCN(C1)/C(=C/c1cccc(Cl)c1)C2)c1cccc(F)c1 (centres undefined)	nt	0	nt	nt	-7	nt
C[C@@H]1CN([C@H](C)CO)C(=O)CCCn2nncc2CO[C@H]1CN(C)C(=O)c1ccccc1	0	-5	nt	nt	2	nt
O=C(O)CC(Sc1n[nH]c(=S)s1)C(=O)O (centres undefined)	-3	-2	7	-7	27*	17
COc1ccc(COC(=O)c2cccc(S(=O)(=O)N3CCN(C(C)=O)CC3)c2)cc1	-5	-1	2	10	-1	nt
CCSc1nc2sc3c(c2c(=O)[nH]1)CCc1ccccc1-3	4	1	2	3	-2	nt
CCOC(=O)c1ccc(N=c2ssnc2Cl)cc1	4	-2	nt	nt	78*	89*
